Bioassay records as filed in PubChem BioAssay.
FAS TE block: FAS thioesterase (human) inhibition; P49327; recombinant FAS-TE, OMFH fluorogenic substrate, fluorescence endpoint; inhibition, % at 15 µM; 0.67% of 360,000 active; AID 602261;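 active = compounds whose normalised, plate-corrected inhibition of enzyme fluorescence in the single-dose primary screen is 50% or more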;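 note: 0% = DMSO with enzyme and 100% = substrate without enzyme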
SENP1 inh: SENP1 (human) catalytic domain inhibition | Q9P0U3 | recombinant SENP1 catalytic domain, CyPet-SUMO1-YPet FRET cleavage | inhibition, % at 10 µM | 0.21% of 360,000 active;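 active = inhibition at least 30% at 10 µM, raw YFP signal under a set limit, fluorescence ratio 0.5 to 1.5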;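 note: 0% = enzyme with DMSO and 100% = no enzyme wells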
Target sequence (Q9P0U3 419-644 limits assumed): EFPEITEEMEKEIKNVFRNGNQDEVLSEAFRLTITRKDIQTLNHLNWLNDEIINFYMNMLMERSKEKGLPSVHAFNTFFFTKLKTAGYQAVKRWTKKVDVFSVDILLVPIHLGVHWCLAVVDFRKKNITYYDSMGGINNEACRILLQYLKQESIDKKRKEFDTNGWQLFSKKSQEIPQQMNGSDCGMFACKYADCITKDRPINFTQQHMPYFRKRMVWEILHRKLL
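Test system: human SENP1 catalytic domain; medium: Tris pH 8 buffer plus EDTA, NaCl, BME, BSA, NP40, catalase; incubation: 50 min reaction at room temperature; technique: FRET, CFP and YFP emission; controls: no-enzyme low control and enzyme-plus-DMSO high control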
GASC-1 inh: human JMJD2C demethylase inhibition; 0.069% of 330,000 active; inhibition, % at 2.35 µM; Q9H3R0; GST-JMJD2C(1-420) H3K9me3 demethylation, DELFIA europium;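 active = more than half of a compound's replicate wells show inhibition beyond 50%, single wells judged on their own value; inconclusive = some, but no more than half, of replicates pass 50% inhibition; inactive = no replicate passes 50% inhibition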;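 note: signal counts dimethyl H3K9 product captured on neutravidin plate; 0% = median of DMSO wells and 100% = 0.3 times that DMSO median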
Target sequence (Q9H3R0 1-420 limits assumed): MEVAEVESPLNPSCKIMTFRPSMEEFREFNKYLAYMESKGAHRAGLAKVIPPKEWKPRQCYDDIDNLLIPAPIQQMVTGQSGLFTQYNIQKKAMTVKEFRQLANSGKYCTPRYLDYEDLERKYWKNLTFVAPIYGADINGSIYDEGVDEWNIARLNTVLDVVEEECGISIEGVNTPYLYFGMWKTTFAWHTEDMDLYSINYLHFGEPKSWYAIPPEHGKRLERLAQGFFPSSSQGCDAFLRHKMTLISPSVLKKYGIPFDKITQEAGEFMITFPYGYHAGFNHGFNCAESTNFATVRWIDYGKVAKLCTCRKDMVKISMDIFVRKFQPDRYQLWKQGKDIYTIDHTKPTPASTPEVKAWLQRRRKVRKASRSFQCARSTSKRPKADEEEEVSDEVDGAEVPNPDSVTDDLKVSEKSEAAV
Arrestin-AP2 inh: human beta-arrestin and AP2 interaction inhibition; FITC-arrestin peptide / GST-AP2 beads, flow cytometry; AP2 beta2 appendage carries R879A mutation; inhibition, % at 10 µM; 0.31% of 340,000 active; AID 504490;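 active = inhibition above a set limit, near 3 SD of compounds lacking own fluorescence, cut at about 54% in these data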;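 note: plate controls were DMSO wells for no effect and 5 µM unlabelled arrestin peptide for full effect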
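System: GST-AP2 R879A glutathione beads; medium: PBS, Tween 20 0.05%, BSA 0.1%; reagent: fluorescein-tagged arrestin peptide at 50 nM final; schedule: pre-incubation 12 min, peptide binding 1 h, room temperature; detection: flow cytometry, FL1 (488/535 nm); read-out: inhibition as reduced fluorescein signal on beads, percent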
FAS-TE inh conf: confirmation of human fatty acid synthase thioesterase inhibitors. AID 624325. shares compounds with FAS TE block. recombinant FAS-TE, OMFH fluorogenic substrate, fluorescence. inhibition, % at 15 µM. 45% of 2,300 active;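 active = compounds inhibiting the enzyme by at least 50% at 15 µM in any one of the replicates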;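 note: 0% = enzyme with DMSO only and 100% = wells lacking enzyme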
Numbers without * were called inactive; ? = inconclusive; . = no result given. The list is not random: actives were taken first. Their share in the collection is about 1.1%.

SMILES | FAS TE block | SENP1 inh | GASC-1 inh | Arrestin-AP2 inh | FAS-TE inh conf
Nn1c(SCC(=O)N2CCN(S(=O)(=O)c3ccc(Cl)cc3)CC2)nnc1-c1cccs1 | 2 | -1 | 0 | 3 | .
CCN1CCCC1CNC(=O)c1ccc2c(c1)N(Cc1ccccc1F)C(=O)c1ccccc1S2(=O)=O (stereo not given) | -7 | 1 | -2 | 25 | .
CC(C)CCN1C(=O)c2ccc(C(=O)OCn3nnc4ccccc4c3=O)cc2C1=O | 55* | 6 | 1 | -1 | 17
CCOC(=O)[C@H]1[C@H]2COc3ccc(C)cc3[C@@H]2N2C(=O)CN(Cc3ccc(Cl)cc3)C(=O)[C@@]12C | 37 | -5 | . | 32 | .
O=C(O)c1ccc(N/N=C/c2cc3ccccc3nc2Cl)cc1 | 5 | -33 | 7 | 35 | .
Cc1ccc(C(=O)O)cc1NC(=S)NC(=O)c1ccc(-c2ccc(Cl)cc2)o1 | 29 | 2 | 4 | 6 | .
COc1ccc([C@@H]2CC(=O)[C@@H]3CN(S(=O)(=O)c4ccc(C)cc4)[C@H](c4ccccc4)C[C@@H]3N2S(=O)(=O)c2ccccc2)cc1 | 77* | 0 | . | . | 10
Cc1nc2scc(-c3cccs3)c2c(=O)o1 | -6 | 1 | 2 | -8 | .
Cn1cc(C(=O)NCC2COc3ccccc3O2)c(=O)c2cc(S(=O)(=O)N3CCCCC3)ccc21 (stereo not given) | 53* | 2 | 136 | 10 | 10
COc1cc(=O)[nH]c(=O)n1CC(=O)c1ccccc1 | -5 | -9 | -8 | 3 | .
O=[N+]([O-])c1ccc(/C=N/Nc2nc(N3CCCCC3)nc(N3CCCCC3)n2)cc1 | 54* | -11 | -361 | 1 | 6
Cc1nn(-c2ccccc2)c(N2CCCC2)c1/C=N/NC(=O)c1cccc(S(=O)(=O)Nc2ccc(Cl)cc2)c1 | 50* | 2 | 5 | 40 | 20
COc1ccc(OC)c(NC(=O)c2cccc(S(=O)(=O)N(Cc3ccccc3)c3ccccc3OC)c2)c1 | 48 | 0 | -2 | 40 | .
CC(=O)Nc1ccc(S(=O)(=O)NCCC(=O)Nc2ncccc2C)cc1 | -4 | -1 | 4 | 7 | .
CC(C)(C)c1ccc(COC(=O)CN2C(=O)NC3(CCCC3)C2=O)cc1 | 68* | 1 | -6 | 10 | 76*
Cc1c(Cl)c([N+](=O)[O-])nn1CCCC(=O)N(Cc1ccccc1)Cc1ccccc1 | 63* | 2 | -5 | 9 | 61*
O=C1C(F)=CC(COC(c2ccccc2)(c2ccccc2)c2ccccc2)OC1n1cc(F)c(=O)[nH]c1=O (stereo not given) | 70* | -2 | . | -7 | 52*
Cc1ccc(C(=O)c2cnc3cc4c(cc3c2S(=O)(=O)c2ccccc2)OCCO4)cc1 | 72* | -19 | -3 | 1 | 21
COc1cccc(N=C(N)N=C(N)N)c1 | 2 | 0 | -1 | -12 | .
O=c1cc2c(nn1Cc1cccc([N+](=O)[O-])c1)-c1ccccc1CC2 | 71* | -1 | 5 | -18 | 24
CN1/C(=C/C=C(C#N)C#N)C(C)(C)c2ccccc21 | -133 | -35 | -19 | 23 | .
Cc1coc2c1C(=O)C(=O)c1c-2ccc2c(C)cccc12 | 74* | -7 | 5 | 7 | .
O=S(=O)(Cc1ccccc1)N1CCCC(c2nc(-c3ccc(F)cc3)no2)C1 (stereo not given) | 26 | -1 | 4 | -2 | .
CC(C)(C)c1nc(Sc2ccc([N+](=O)[O-])cn2)n[nH]1 | 13 | 3 | 7 | 42 | .
O=C(NC1CCCc2ccccc21)c1ccccc1 (stereo not given) | -7 | 0 | -10 | -3 | .
SMILES | FAS TE block | SENP1 inh | GASC-1 inh | Arrestin-AP2 inh | FAS-TE inh conf
COc1ccccc1N1CCN(C(=O)c2ccc(Cn3c(=S)[nH]c4cc5c(cc4c3=O)OCO5)cc2)CC1 | 53* | 0 | 9 | -29 | 2
O=C(Nc1c2c(nn1-c1ccc(F)cc1)CS(=O)(=O)C2)C12CC3CC(CC(C3)C1)C2 | 6 | 1 | -12 | 2 | .
CCC(=O)Nc1ccc(C(=O)COC(=O)C(CCSC)NC(=O)COc2ccccc2)cc1 (stereo not given) | 2 | -16 | -7 | -1 | .
CN1C(=O)/C(=C\c2cccc(OCc3ccccc3)c2)SC1=S | 15 | 2 | 1 | 15 | .
O=[N+]([O-])c1ccc(Sc2n[nH]c(-c3ccc(Cl)cc3Cl)n2)nc1 | 63* | -1 | 0 | -3 | 60*
C=CCn1c(O)c(N=NC(=S)Nc2ccccc2C)c2cc(S(=O)(=O)N3CCOCC3)ccc21 | 64* | 3 | -4 | 3 | 19
CC[C@@]1(c2ccccc2)C(=O)N(C(=O)OC)N1C(=O)OC | 33 | 0 | 5 | 2 | .
CCOC(=O)C1CCN(C(=O)COC(=O)c2cc([N+](=O)[O-])ccc2N2CCOCC2)CC1 | 70* | 1 | 8 | -7 | 71*
Cc1nn(-c2ccccc2)c(N2CCCC2)c1/C=N/NC(=O)c1cc(-c2ccccc2)nc2ccccc12 | 43 | 3 | -2 | 1 | .
O=c1c2ccccc2nc(SCc2ccc([N+](=O)[O-])cc2)n1CCCO | 68* | 4 | 1 | 28 | 50*
COc1ccc(NC(=O)O[C@@H](C)[C@@H]2CN3CCc4c([nH]c5ccc(-c6ccc(OC)cc6)cc45)[C@@H]3C[C@@H]2N(C)C(=O)Nc2ccc(OC)cc2)cc1 | 54* | -17 | . | . | 14
CCN(C(=O)COC(=O)c1ccccc1Nc1ccccc1)c1c(N)n(Cc2ccccc2)c(=O)[nH]c1=O | 77* | -6 | . | 3 | 4
O=C(OCc1ccc([N+](=O)[O-])cc1)c1cc([N+](=O)[O-])ccc1N1CCOCC1 | 80* | 0 | -20 | 4 | 76*
Cc1cc(-c2ccccc2)nc(N/N=C/c2ccc([N+](=O)[O-])cc2)n1 | 67* | -5 | -31 | 22 | 46*
C[C@@]12C(=O)N(c3cccc(F)c3)C(=O)N1[C@H](c1ccc(Cl)cc1)[C@@H]1C(=O)N(C3CCCCC3)C(=O)[C@@H]12 | 39 | 2 | -2 | 32 | .
COc1ccc(NC(=O)CN(c2ccc([N+](=O)[O-])cc2)S(=O)(=O)c2ccccc2)cc1 | 64* | 3 | -2 | 1 | 74*
Cc1ccccc1NC1=C(Cl)C(=O)OC1OC(=O)c1ccco1 (stereo not given) | 74* | 1 | 17 | 5 | 87*
COC(=O)CN1C(=O)[C@H]2[C@@H](/C=C/c3ccccc3)N3C(=O)CN(Cc4ccc(-c5ccccc5)cc4)C(=O)[C@@]3(C)[C@H]2C1=O | 3 | -1 | -14 | 13 | .
COc1ccc(NC(=O)CCNS(=O)(=O)c2cccc3nsnc23)cc1 | -2 | 1 | 9 | -5 | .
O=C(Nc1nc2ccccc2s1)c1ccc(N2CCCCC2)c([N+](=O)[O-])c1 | 54* | -1 | -2 | -5 | 3
CC1CCN(S(=O)(=O)c2ccc3c(c2)c(=O)c(C(=O)NCc2ccco2)cn3C)CC1 | 71* | 1 | 2 | -10 | 80*
